mABHD4 FP = inhibits mouse alpha/beta hydrolase domain 4; purified mABHD4, FP-Rh probe fluorescence polarization; 370,000 compounds, 0.54% hits; Q8VD66; inhibition, % at 8.92 µM;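 active = inhibition exceeding the mean over every tested compound plus 3 SD, cut at about 30% in these data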;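 also: 0% = plate median of compound wells and 100% = S159A mutant with DMSO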
Target sequence (Q8VD66 whole entry, looked up, the tested form may be a part): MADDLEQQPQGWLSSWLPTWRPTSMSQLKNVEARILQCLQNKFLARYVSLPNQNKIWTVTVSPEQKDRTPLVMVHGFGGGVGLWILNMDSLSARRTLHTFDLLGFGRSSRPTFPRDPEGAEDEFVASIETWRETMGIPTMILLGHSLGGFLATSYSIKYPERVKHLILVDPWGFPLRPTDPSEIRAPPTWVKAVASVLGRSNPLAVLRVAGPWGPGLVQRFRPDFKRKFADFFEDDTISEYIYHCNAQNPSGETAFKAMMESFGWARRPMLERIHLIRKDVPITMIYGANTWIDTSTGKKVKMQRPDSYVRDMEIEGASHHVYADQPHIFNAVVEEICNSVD
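assay system = mABHD4 protein | compound dosing = single nominal dose of 8.92 µM, 0.89% DMSO final | read-out basis = percent inhibition of probe binding, normalized to plate controls | schedule = Enzyme–compound pre-incubation 45 min, then probe 60 min, both 25 °C | detection = fluorescence polarization, excitation 525 nm, emission 598 nm, BODIPY TMR filters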
SIAE primary = human SIAE inhibition, primary screen; inhibition, % at 9.66 µM; AID 1053197; 370,000 compounds, 0.69% hits; SIAE FP-Rh probe binding, fluorescence polarization; Q9HAT2;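 active = inhibition above a cutoff: mean of compounds within the control limits plus 3 SD of those, cut at about 17% in these data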;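 also: 0% = plate median of compound wells and 100% = probe without SIAE protein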
pPAFAH FP inh = inhibitors of human plasma PAF acetylhydrolase (pPAFAH); recombinant pPAFAH, FP-rhodamine probe fluorescence polarization; inhibition, % at 3.39 µM; AID 463082; 330,000 compounds, 1.5% hits;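 active = inhibition above the mean inhibition across the screen plus 3 SD, cut at about 25% in these data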;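 also: inhibitors block binding of the rhodamine activity-based probe so polarization drops; 0% = enzyme with DMSO and 100% = wells lacking pPAFAH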
HTRA1 inh = blocks human HTRA1 serine peptidase. AID 504803. inhibition, % at 5.96 µM. Q92743. recombinant HTRA1, FP-rhodamine activity-based probe, fluorescence polarization. 340,000 compounds, 0.5% hits; in the data active = inhibition above about 36%;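 also: 0% = enzyme with DMSO and 100% = wells lacking enzyme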
TCR-CD3 inh = blocks the human TCR-CD3 interaction; TAMRA-labeled TCR probe fluorescence, biochemical; inhibition, % at 9.4 µM; 360,000 compounds, 0.37% hits; in the data active = inhibition above about 19%;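 also: recombinant mutant TCR 2C K166C tagged with TAMRA read by polarization; 0% = receptor in buffer alone and 100% = receptor with positive control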
SIAE inh conf = confirmation of human SIAE inhibitors | inhibition, % at 9.66 µM | SIAE FP-Rh activity-based probe, fluorescence polarization | shares compounds with SIAE primary | 2,300 compounds, 13% hits | AID 1117263;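 active = mean inhibition of the replicates above the hit cutoff set in the primary screen, cut at about 17% in these data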;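 also: 0% = SIAE with DMSO and probe and 100% = probe without SIAE; inhibitors lower polarization as more probe stays unbound to SIAE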
* = called active by the depositor; · = not tested or not shown; ! = a repeat was not active. Most compounds without a hit are left out; they make up all but 2.3% or so of the library.

SMILES | mABHD4 FP | SIAE primary | pPAFAH FP inh | HTRA1 inh | TCR-CD3 inh | SIAE inh conf
Nc1nc(NCc2ccco2)nc(N2CCCCC2)c1[N+](=O)[O-] | -1 | 19* | 14 | 3 | 6 | 1
CC/C(Cc1ccccc1)=N/NC(=O)c1cccc(Br)c1 | -6 | 18* | 20 | -10 | 5 | 0
CCOc1ccc(CN2CCNC(=O)C2CC(=O)NCc2ccccn2)cc1 (stereo not drawn) | 1 | 18* | 2 | -4 | 4 | -4
COc1ccc(CN2C(NC(=O)OCc3ccccc3)=NC3=CC(C)(C)n4c(=O)n(-c5ccccc5)c(=O)n4C32)c(OC)c1 (stereo not drawn) | 3 | 3 | · | · | · | ·
COC(=O)[C@H]1C[C@@]2(N3CCCC3)c3ccccc3N(C(=O)OC(C)(C)C)[C@H]2N1C(=O)OC(C)(C)C | 0 | -5 | · | · | · | ·
CC(C)CC(=O)Nc1nnc(-c2ccco2)s1 | -7 | 18* | 0 | 1 | 5 | -1
CC1CC(C)CN(S(=O)(=O)c2ccc3c(c2)oc(=O)n3CC(=O)NCCCOC(C)C)C1 (stereo not drawn) | 1 | 18* | 5 | 0 | 8 | -3
CCN(CC)CCCNC(=O)C1(N[C@@H](Cc2c[nH]c3ccccc23)C(=O)NCC(OC)OC)CCCCC1 | 0 | 1 | · | · | · | ·
CC(C)C(OC(=O)CN1C(=O)COc2ccccc21)C(=O)NC1CCCCC1 (stereo not drawn) | 7 | 18* | -1 | -1 | 0 | -2
COc1cccc(CN2CCNC(=O)C2CC(=O)NCc2cn3ccccc3n2)c1OC (stereo not drawn) | -5 | 22* | 3 | 2 | 4 | -3
O=C(O)C1=C[C@@H](c2csc3ccccc23)C[C@@H](OCc2ccc(CO)cc2)O1 | 4 | 22* | 6 | -1 | 5 | -1
Cc1ccccc1-c1cc2nc(C)c(Cl)c(=O)n2[nH]1 | -3 | 0 | 2 | 0 | -8 | ·
O=C1c2ccccc2-c2c1cccc2C(=O)N1CCN(C(=O)c2ccco2)CC1 | -2 | 7 | 5 | 7 | 0 | ·
CC(=O)c1cccc(S(=O)(=O)N2CCC(C(=O)Oc3ccc(-c4nnco4)cc3)CC2)c1 | -9 | 22* | 2 | 0 | 0 | 16
CCN1CCN(CCC(=O)Nc2cc(OC)ccc2OC)CC1 | 4 | 20* | 5 | 0 | -2 | 6
Cc1ccc(NS(=O)(=O)c2ccc3c(c2)NC(=O)CO3)c(C)c1 | -3 | -1 | 23 | -7 | -2 | ·
CCOc1ccc(/C=c2\sc3nc(-c4ccco4)nn3c2=O)cc1OCC | 2 | 8 | 10 | 0 | 0 | ·
COc1cccc(Nc2nc(-c3cccc(N4C(=O)c5ccccc5C4=O)c3)cs2)c1 | 11 | 24* | 10 | -1 | 2 | -1
COc1ccc(-c2[nH]c(-c3ccc(SC)cc3)nc2SCC(=O)Nc2nccs2)cc1 | 10 | 22* | 7 | 3 | 1 | 9
O=C(NC1CCCC1)C(C1CC1)n1c(-c2ccnc3ccccc23)nc2ccccc21 (stereo not drawn) | 2 | -1 | · | · | 2 | ·
Cc1ccc(SCC(=O)OCC(=O)N(CCC#N)c2ccccc2)cc1C | 4 | 29* | 14 | -2 | -6 | 5
COc1ccc(NC(=O)c2cc3c(Cl)nc4ccccc4c3s2)cc1OC | 14 | 26* | 27* | -4 | -6 | -4
CCc1ccccc1NC(=O)c1onc(C)c1Cl | -1 | 32* | -6 | 3 | 3 | -2
Cc1cccc(NC(=O)NCCCN2CCN(c3ccc(F)cc3)CC2)c1 | 6 | -2 | · | · | · | ·
COc1cccc(CNc2nccs2)c1O | 3 | 18* | 2 | -5 | 4 | 1
SMILES | mABHD4 FP | SIAE primary | pPAFAH FP inh | HTRA1 inh | TCR-CD3 inh | SIAE inh conf
CCCCCCCCC[n+]1cccc2c3ccccc3ccc21 | · | · | 7 | 11 | · | ·
Cc1cccc(C)c1NC(=O)CN(Cc1ccccc1)Cc1ccccc1 | 4 | 1 | · | · | -3 | ·
Oc1cccc(Nc2ccccc2)c1 | -2 | 13 | 1 | 1 | 8 | ·
CC(=O)c1ccc(OC(=O)CCN2c3ccccc3Sc3ccccc32)cc1 | -5 | 19* | 20 | 35 | 2 | -3
CCOC(=O)N1CCN(Cc2c(F)cccc2Cl)CC1 | 11 | 18* | 1 | 0 | 1 | 3
Cc1ccccc1C1N=C2Oc3ccccc3C=C2C(=O)N1 (stereo not drawn) | 3 | -5 | · | · | 6 | ·
COc1cccc(-c2cc(CNC(=O)[C@H]3O[C@@H](n4cnc(C(N)=O)n4)[C@H](O)[C@@H]3O)no2)c1 | -13 | 77* | · | · | -1 | 80*
CC(C)n1c(O)c(/C=C2\C=Nc3ccccc32)sc1=Nc1ccccc1 | -2 | 2 | -1 | 2 | 0 | ·
COC(=O)C(Cc1c[nH]c2ccccc12)NC(=O)c1cncc(Br)c1 (stereo not drawn) | 4 | 20* | 0 | -1 | -4 | 1
CCOC(=O)c1c(C)sc2c1N(C(=O)CN(CC)CC)c1ccccc1S2 | 0 | 17* | 2 | -2 | -10 | 1
O=C(COC(=O)CCNS(=O)(=O)c1ccc(Cl)cc1)NCc1ccccc1 | 1 | -3 | · | 4 | 0 | ·
COC(=O)CSc1nnc(NC(=O)c2ccc3c(c2)OCO3)s1 | 0 | 19* | 0 | 7 | 18 | -2
O=C(CC[C@H]1O[C@@H](n2cnc3c(NC(=O)c4ccccc4)ncnc32)[C@H](O)[C@@H]1O)NCCCN1CCOCC1 | 1 | 19* | · | · | 0 | 13
CO[C@H]([C@H](C)/C=C/N(C)C=O)[C@@H](C)C(=O)CC[C@H](C)[C@H](O)[C@H](C)[C@H]1OC(=O)/C=C/C(C)=C/C[C@H](O)C[C@@H]2C=CC[C@@H](C[C@H](OC)[C@@H](CO)[C@@H](OC)C[C@@H](OC)[C@@H]1C)O2 | 1 | 5 | · | · | · | ·
O=C(NCCc1ccccc1)OCc1cn(-c2ccc(F)c(F)c2)nn1 | -6 | -5 | · | · | · | ·
COc1ccc(NC(=O)Nc2ccc3c(c2)C(=O)N([C@H](C)CO)C[C@H](C)[C@@H](CN(C)S(=O)(=O)c2ccc(OC)cc2)O3)cc1 | -2 | 22* | 9 | -9 | 1 | -4
COCc1ccc(O)c2ncccc12 | 5 | -3 | 4 | 9 | 0 | ·
COC(=O)CC1C(=O)NCCN1C(=O)CSc1nc2cc(Cl)ccc2o1 (stereo not drawn) | -4 | 21* | 4 | -2 | 2 | 3
CCN(Cc1cn(CC2CCCCC2)nn1)S(=O)(=O)c1ccccc1Br | 6 | -5 | · | · | · | ·
COCCN1C(=O)C2=C(C1=O)C1N(C)c3ccccc3[C@@]13C[C@@H](CO)N(C(C)=O)C3=N2 (stereo partly drawn) | 10 | 2 | · | · | · | ·
CCN(CC)c1ccc(/C=N/N2CCN(Cc3ccccc3Cl)CC2)c(O)c1 | 3 | 22* | 4 | 0 | 2 | 4
Cc1cnc(C(=O)Oc2ccc(-c3ccccc3)cc2)cn1 | 3 | 17* | 2 | -3 | -2 | -7
Cc1ccc(-n2c(Cc3cccs3)nnc2SCc2ccc([N+](=O)[O-])cc2)cc1 | -2 | 0 | · | · | · | ·
O=C(CSc1nnc(-c2ccc(F)cc2)o1)N1CCCC1 | 4 | 21* | -6 | 1 | 2 | -4
CN(C(=O)[C@H]1O[C@@H](n2cnc3c(=O)[nH]c(N)nc32)[C@H](O)[C@@H]1O)C1CCCCC1 | -6 | 41* | · | · | -3 | 46*

High-throughput results: PubChem, The Scripps Research Institute Molecular Screening Center
